Measured values gathered from unrelated publications.
Each line is one published result; the experiments were not run side by side.
Organism: Escherichia coli
Read-out: microbial growth

COc1c(C)c(OC(=O)c2ccc(C)cc2)c(C)c(O)c1C(=O)/C=C/c1ccccc1 gave an MIC of 5000 µg/mL (broth dilution; ATCC25922).
Cc1cc(C)n(C(=O)c2ccc(-n3c(C)ccc3C)cc2)n1 gave an MIC of 250 µg/mL (broth dilution; ATCC10536; 18 h).
With CSc1ccc(-c2nc3ccc(C)cc3n2Cc2ccccc2)cc1 the MIC was 128 µg/mL (broth dilution; ATCC25922).
For CCCCCCC#Cc1cncc(-c2nnc(SCc3ccc([N+](=O)[O-])cc3)n2C)c1, the MIC was ≥ 20 µg/mL.
With N=C(N)c1ccc(OCc2cc(Br)cc(COc3ccc(C(=N)N)cc3)c2)cc1 the MIC was > 100 µg/mL (BW25113).
For CC(C)Oc1c(NC(=O)c2ccc(NC(=O)[C@H](CC(N)=O)NC(=O)c3ccc(NC(=O)c4ccc([N+](=O)[O-])c5cccnc45)cc3)cc2)ccc(C(=O)Nc2ccc(C(=O)O)cc2)c1O, the MIC was 0.25 µg/mL (DSM1116).
With N=C(N)c1ccc(OCCCCCCCCCCCOc2ccc(C(=N)N)cc2)cc1 the MIC was > 25 µg/mL (broth dilution; BW25113).
With Cc1ccc2nc(-c3c(F)cccc3Cl)[nH]c2c1 the MIC was 128 µg/mL (broth dilution; ATCC25922).
With CC(C)Oc1c(-n2cc(-c3ccc(NC(=O)C(CC(N)=O)NC(=O)c4ccc(NC(=O)c5ccc(C#N)cc5)cc4)cc3)nn2)ccc(C(=O)Nc2ccc(C(=O)O)cc2)c1O (centres unmarked) the MIC was 0.06 µg/mL (DSM1116).
C/C(O)=C1\C(=O)C(CC(C)C)N(C(=O)C=Cc2ccccc2)C1=O (centres unmarked) gave an MIC of > 200 µg/mL (K12, K12).
For C[C@H]1COc2c(N3CCN(C)CC3)c(F)cc3c(=O)c(C(=O)O)cn1c23, the MIC was ≤ 0.03 µg/mL (agar dilution; ATCC25).
For N=C(N)c1ccc(OCCCCCCCCOc2ccc(C(=N)N)cc2)cc1, the MIC was > 25 µg/mL (broth dilution; BW25113).
CC(C)Oc1c(NC(=O)c2ccc(NC(=O)[C@H](CC(N)=O)NC(=O)c3ccc(NC(=O)c4ccc(C#N)cc4)cc3)cc2)ccc(C(=O)O)c1O has an MIC of > 64 µg/mL (DSM1116).
The MIC of O=C(Nc1ccc(F)c(Cl)c1)c1cc(Cl)ccc1O is reported as > 64 µg/mL (broth dilution; ATCC25922).
With Cc1ccc(C)n1-c1ccc(-c2nnc(-c3c(Cl)cccc3Cl)[nH]2)cc1 the MIC was 62.5 µg/mL (broth dilution; ATCC10536; 18 h).
For CCCCCCCC(=O)Oc1c(C)c(O)c(C(=O)/C=C/c2ccccc2)c(OC)c1C, the MIC was 5000 µg/mL (broth dilution; ATCC25922).
For COc1cccc(-c2nc3ccccc3n2Cc2ccccc2)c1, the MIC was 128 µg/mL (broth dilution; ATCC25922).
N=C(N)c1ccc(OCc2cc(COc3ccc(C(=N)N)cc3)cc(-c3ccccc3)c2)cc1 gave an MIC of 100 µg/mL (broth dilution; W3110).
NC1CCCCc2c1[nH]c1ccc(Br)cc21 (centres unmarked) has an MIC of 16 µg/mL (broth dilution; ATCC25922).
CCCCCCC/C=C/C(=O)N1C(=O)/C(=C(/C)O)C(=O)C1Cc1ccc(OC(C)(C)C)cc1 (centres unmarked) has an MIC of > 200 µg/mL (K12, K12).
The MIC of Clc1ccccc1NCc1ccc(Oc2ccccn2)cc1 is reported as > 25 µg/mL.
The MIC of CNC(C)C1CCC(N)C(OC2C(N)CC(N)C(OC3OCC(C)(O)C(NC)C3O)C2O)O1 (centres unmarked) is reported as 0.25 µg/mL (broth dilution; K12, K12; pH 7).
N=C(N)c1ccc(OCc2ccccc2COc2ccc(C(=N)N)cc2)cc1 has an MIC of > 200 µg/mL (BW25113).
With COc1c(C)c(OS(=O)(=O)c2ccc3ccccc3c2)c(C)c(O)c1C(=O)/C=C/c1ccccc1 the MIC was 5000 µg/mL (broth dilution; ATCC25922).
Clc1ccc(-c2nc3ccccc3[nH]2)c(Cl)c1 has an MIC of 128 µg/mL (broth dilution; ATCC25922).
CC(C)Oc1c(NC(=O)c2ccc(NC(=O)[C@H](CC(N)=O)NC(=O)c3cccc(-c4cccc(C#N)c4)c3)cc2)ccc(C(=O)Nc2ccc(C(=O)O)cc2)c1O gave an MIC of > 64 µg/mL (DSM1116).
The MIC of Clc1ccc(Cn2c(-c3ccc(Cl)cc3)nc3ccccc32)cc1 is reported as 16 µg/mL (broth dilution; ATCC25922).
For CCCCCCC/C=C/C(=O)N1C(=O)/C(=C(/C)O)C(=O)C1CO (centres unmarked), the MIC was > 200 µg/mL (K12, K12).
The MIC of CC(C)Oc1c(NC(=O)c2ccc(NC(=O)[C@H](CC(N)=O)NC(=O)c3ccc(NC(=O)c4ccc(C#N)cc4)cc3)cc2)ccc(C(=O)Nc2ccc(C(=O)O)cc2)c1O is reported as 0.5 µg/mL (DSM1116).
With Cc1ccc2nc(-c3cccc([N+](=O)[O-])c3)[nH]c2c1 the MIC was 256 µg/mL (broth dilution; ATCC25922).
The MIC of CC(C)Oc1c(NC(=O)c2ccc(NC(=O)[C@H](CC(N)=O)NC(=O)c3ccc(NC(=O)c4cc(C#N)cn4C)cc3)cc2)ccc(C(=O)Nc2ccc(C(=O)O)cc2)c1O is reported as ≤ 0.03 µg/mL (DSM1116).
The MIC of C=CCn1c(-c2ccc(Cl)c(Cl)c2)nc2ccccc21 is reported as 64 µg/mL (broth dilution; ATCC25922).
With CNC(=O)c1cc(Oc2ccc(NC(=O)Nc3ccc(Cl)c(C(F)(F)F)c3)cc2)ccn1 the MIC was > 100 µM (CFT073).
For CCCCCCCCCC(=O)Oc1c(C)c(O)c(C(=O)/C=C/c2ccccc2)c(OC)c1C, the MIC was 5000 µg/mL (broth dilution; ATCC25922).
For CC(C)Oc1c(N)ccc(C(=O)Nc2ccc(C(=O)N[C@@H](CC(N)=O)C(=O)Nc3ccc(C(=O)Nc4ccc(C(=O)Nc5ccc(C(=O)O)cc5)c(O)c4OC(C)C)cc3)cc2)c1O, the MIC was 2 µg/mL (DSM1116).
The MIC of C[C@H](CCC(=O)NCCCNCCCCNCCCN)[C@H]1CCC2=C3CC[C@@H]4C[C@H](O)CC[C@]4(C)[C@H]3C[C@H](O)[C@@]21C is reported as 64 µg/mL (broth dilution; MG1655; 20 h).
CC1=NN(CNC(=O)c2ccccc2)C(=O)C1=NNn1c(-c2ccccc2)nc2ccccc2c1=O gave an MIC of 51.9 µM (broth dilution; 24 h).
The MIC of COc1c(C(=O)Nc2ccc(C(=O)O)cc2)ccc2nc(-c3cc(NC(=O)C(CC(N)=O)NC(=O)c4ccc(NC(=O)c5ccc(C#N)cc5)cc4)cn3C)[nH]c12 (centres unmarked) is reported as > 64 µg/mL (DSM1116).
The MIC of Cc1ccc2nc(-c3ccc(Cl)c(Cl)c3)[nH]c2c1 is reported as 32 µg/mL (broth dilution; ATCC25922).
With O=C(CCCCCCCCCC[P+](c1ccccc1)(c1ccccc1)c1ccccc1)Nc1ccc(O)c(O)c1.[Br-] the MIC was > 32 µg/mL (broth dilution; ATCC25922; 18 h).
With CC1(C)S[C@@H]2[C@H](NC(=O)[C@H](N)c3ccccc3)C(=O)N2[C@H]1C(=O)O the MIC was 8 µg/mL (broth dilution; ATCC25922).
The MIC of O=[N+]([O-])c1ccc(O)c2ncccc12 is reported as 4 µg/mL (broth dilution; ATCC35218).
For CC(NCCCNC(=O)c1ccc(Cl)s1)c1cc2cc(Br)ccc2[nH]1 (centres unmarked), the MIC was 32 µg/mL (broth dilution; ATCC25922).
Cc1ccc(C)n1-c1ccc(-c2nnc(-c3ccc(O)cc3)[nH]2)cc1 has an MIC of 250 µg/mL (broth dilution; ATCC10536; 18 h).
With CC(=O)NCN1N=C(C)C(=NNn2c(-c3ccccc3)nc3ccccc3c2=O)C1=O the MIC was 59.9 µM (broth dilution; 24 h).
N=C(N)c1ccc(OCc2ccc(Br)cc2COc2ccc(C(=N)N)cc2)cc1 gave an MIC of ≥ 100 µg/mL (BW25113).
For COc1cccc(NCc2ccc(Oc3ccccn3)cc2)c1, the MIC was > 50 µg/mL.
The MIC of N=C(N)c1ccc(OCCCCCOc2ccc(C(=N)N)cc2)cc1 is reported as > 200 µg/mL (broth dilution; W3110).
The MIC of O=C(Cc1ccc(O)c(O)c1)NCCCCCCCC[P+](c1ccccc1)(c1ccccc1)c1ccccc1.[Br-] is reported as > 32 µg/mL (broth dilution; ATCC25922; 18 h).
Cc1c(CN(C)C(=O)/C=C/c2cnc3c(c2)CC(CCN)C(=O)N3)oc2ccccc12.Cl (centres unmarked) has an MIC of 2 µg/mL (broth dilution; BAA2469; clinical isolate).
The MIC of N=C(N)c1ccc(OCc2ccc(-c3ccccc3)cc2COc2ccc(C(=N)N)cc2)cc1 is reported as > 200 µg/mL (broth dilution; W3110).
The MIC of O=[N+]([O-])c1ccc(-c2nc3cc(F)ccc3[nH]2)o1 is reported as 4 µg/mL (broth dilution; ATTC25922).
With Fc1ccccc1NCc1ccc(Oc2ccccn2)cc1 the MIC was > 25 µg/mL.
